Results taken from ChEMBL document CHEMBL1123786, “Design of nonpeptidal ligands for a peptide receptor: cholecystokinin antagonists” (J Med Chem, 1987).

Columns and labels:
Cholecystokinin receptor = target: T1, Cholecystokinin receptor (Rattus norvegicus, UniProt P30551+P30553); type: protein assay
T1 sequence (P30551 whole entry): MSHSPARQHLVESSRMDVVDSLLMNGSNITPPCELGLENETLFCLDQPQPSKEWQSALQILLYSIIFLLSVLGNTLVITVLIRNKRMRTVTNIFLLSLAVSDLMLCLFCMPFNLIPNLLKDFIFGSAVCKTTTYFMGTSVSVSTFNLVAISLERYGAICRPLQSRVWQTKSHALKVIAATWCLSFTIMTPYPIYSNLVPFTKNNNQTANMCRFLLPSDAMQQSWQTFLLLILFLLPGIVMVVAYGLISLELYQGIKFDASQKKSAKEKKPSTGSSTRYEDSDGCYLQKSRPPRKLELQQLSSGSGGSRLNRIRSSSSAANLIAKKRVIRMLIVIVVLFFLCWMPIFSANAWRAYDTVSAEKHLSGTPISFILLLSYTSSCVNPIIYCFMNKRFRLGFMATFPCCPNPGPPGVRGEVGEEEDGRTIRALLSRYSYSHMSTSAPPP
T1 sequence (P30553 whole entry): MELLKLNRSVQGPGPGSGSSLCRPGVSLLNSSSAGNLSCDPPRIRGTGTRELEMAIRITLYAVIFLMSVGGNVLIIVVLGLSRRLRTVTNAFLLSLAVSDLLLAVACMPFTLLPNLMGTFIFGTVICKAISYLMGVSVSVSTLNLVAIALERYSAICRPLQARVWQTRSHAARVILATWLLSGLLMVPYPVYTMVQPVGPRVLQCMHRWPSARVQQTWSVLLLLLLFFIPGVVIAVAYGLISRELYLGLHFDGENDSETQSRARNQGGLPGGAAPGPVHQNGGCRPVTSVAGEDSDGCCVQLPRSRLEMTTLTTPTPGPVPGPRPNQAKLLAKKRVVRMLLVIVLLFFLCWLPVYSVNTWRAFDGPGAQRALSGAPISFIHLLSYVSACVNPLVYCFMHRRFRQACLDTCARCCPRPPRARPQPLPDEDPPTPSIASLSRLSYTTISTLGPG

[1] = target: GABA-A receptor; anion channel; assay: Displacement of [3H]diazepam from rat brain GABA-A benzodiazepine receptor
Mus musculus [2] = assay: In vivo activity on the basis of the ability to antagonize CCK-8 inhibition of charcoal meal gastric emptying in mice after oral administration; type: functional; details: Stomach
Procedure, shortened: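 Oral dosing of mice (N ≥ 10/dose) 1 h before sc CCK-8 at 80 μg/kg. The charcoal meal followed CCK-8 by 5 min, with gastric emptying scored 5 min after that. ED50 was obtained by regression analysis using at least three dose levels.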

Mus musculus [3] = assay: In vivo activity on the basis of the ability to antagonize CCK-8 inhibition of charcoal meal gastric emptying in mice after intraperitoneal administration; type: functional; details: Stomach, ip
Procedure, shortened: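 Mice dosed intraperitoneally 1 h before CCK-8 (80 μg/kg, sc), N ≥ 10/dose. A charcoal meal was given 5 min after CCK-8 and gastric emptying was measured 5 min later. ED50 was derived by regression from at least three dose levels.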

Rattus norvegicus = species on record: Rattus norvegicus; assay: Selectivity of binding to pancreatic CCK and brain benzodiazepine receptors, ratio of IC50
[4] = target: GABA-A receptor; anion channel; assay: Displacement of [3H]flunitrazepam from GABA-A benzodiazepine receptor of guinea pig brain; design: species or system Cavia porcellus

## O=C1Nc2ccccc2C(c2ccccc2F)=NC1C[C@@H]1CNc2ccccc21 (stereo partly drawn)
Cholecystokinin receptor
  IC50: 11 µM

## O=C1Nc2ccccc2C(c2ccccc2)=NC1C[C@@H]1CNc2ccccc21 (stereo partly drawn)
Cholecystokinin receptor
  IC50: 3.2 µM

## O=C1Nc2ccc(Cl)cc2C(c2ccccc2Cl)=N[C@@H]1Cc1c[nH]c2ccccc12
[1]
  IC50: > 180 µM
Cholecystokinin receptor
  IC50: 5 µM
Mus musculus [2]
  ED50: > 600 mg/kg
Mus musculus [3]
  ED50: 119 mg/kg

## O=C1[C@@H](Cc2c[nH]c3ccccc23)N=C(c2ccccc2F)c2ccccc2N1CC(F)(F)F
Cholecystokinin receptor
  IC50: 3.6 µM

## CC(C)CC(NC(=O)OC(C)(C)C)C(=O)N1CC(CC2N=C(c3ccccc3)c3ccccc3NC2=O)c2ccccc21 (stereo not drawn)
Cholecystokinin receptor
  IC50: 4.7 µM

## CC(=O)N1C(Cc2cn(C)c3ccccc23)C(=O)N(C)c2ccccc2[C@@H]1c1ccccc1F (stereo partly drawn)
Cholecystokinin receptor
  IC50: ~ 100 uM

## CN1C(=O)CN=C(c2ccccc2F)c2cc([N+](=O)[O-])ccc21 [FLUNITRAZEPAM]
[1]
  IC50: 0.0017 µM

## CCN1C(=O)[C@@H](Cc2c[nH]c3ccccc23)N=C(c2ccccc2F)c2ccccc21
Cholecystokinin receptor
  IC50: 0.3 µM

## O=C1Nc2ccccc2C1C[C@H]1N=C(c2ccccc2)c2cc(Cl)ccc2NC1=O (stereo partly drawn)
Cholecystokinin receptor
  IC50: 24 µM

## O=C1CN=C(c2ccccc2Cl)c2cc([N+](=O)[O-])ccc2N1 [CLONAZEPAM]
[1]
  IC50: 0.0017 µM
Cholecystokinin receptor
  IC50: > 100 µM
Rattus norvegicus
  Ratio: > 58000

## CN1C(=O)[C@@H](Cc2c[nH]c3ccccc23)N=C(c2ccccc2F)c2ccccc21
[4]
  IC50: > 100 µM
Cholecystokinin receptor
  IC50: 0.27 µM
Mus musculus [2]
  ED50: 25 mg/kg
Mus musculus [3]
  ED50: 15 mg/kg

## O=C1Nc2ccc(Cl)cc2C(c2ccccc2)=NC1Cc1ccc2ccccc2c1 (stereo not drawn)
Cholecystokinin receptor
  IC50: 49 µM

## CC(C)CC(N)C(=O)N1CC(CC2N=C(c3ccccc3)c3ccccc3NC2=O)c2ccccc21.Cl (stereo not drawn)
Cholecystokinin receptor
  IC50: 6.6 µM

## CN1C[C@@H](CC2N=C(c3ccccc3)c3ccccc3N(C)C2=O)c2ccccc21 (stereo partly drawn)
Cholecystokinin receptor
  IC50: 13 µM

## CN1C(=O)[C@@H](Cc2cn(C(=O)c3ccc(Cl)cc3)c3ccccc23)N=C(c2ccccc2F)c2ccccc21
Cholecystokinin receptor
  IC50: 11 µM

## CCOC(=O)CN1C(=O)[C@@H](Cc2c[nH]c3ccccc23)N=C(c2ccccc2F)c2ccccc21
Cholecystokinin receptor
  IC50: 8.3 µM

## CN1C(=O)/C(=C\c2ccsc2)N=C(c2ccccc2)c2ccccc21
Cholecystokinin receptor
  IC50: 25 µM

## SC1=Nc2ccc(Cl)cc2C(c2ccccc2)=N[C@@H]1Cc1c[nH]c2ccccc12
Cholecystokinin receptor
  IC50: 4.5 µM

## CC(C)CCN1C(=O)[C@@H](Cc2c[nH]c3ccccc23)N=C(c2ccccc2F)c2ccccc21
Cholecystokinin receptor
  IC50: ~ 100 uM

## O=C1[C@@H](Cc2c[nH]c3ccccc23)N=C(c2ccccc2)c2cc(Cl)ccc2N1Cc1ccccc1
Cholecystokinin receptor
  IC50: > 100 µM

## O=C1Nc2ccccc2C(c2ccccc2F)=N[C@H]1Cc1c[nH]c2ccccc12
Cholecystokinin receptor
  IC50: 10.6 µM

## O=C1[C@@H](Cc2c[nH]c3ccccc23)N=C(c2ccccc2F)c2ccccc2N1CC1CC1
Cholecystokinin receptor
  IC50: 2.2 µM

## O=C1Nc2ccccc2C(c2ccccc2F)=NC1Cc1c[nH]c2cc(F)ccc12 (stereo not drawn)
Cholecystokinin receptor
  IC50: 1.3 µM

## CCCCCN1C(=O)[C@@H](Cc2c[nH]c3ccccc23)N=C(c2ccccc2F)c2ccccc21
Cholecystokinin receptor
  IC50: ~ 100 uM

## CC(C)C[C@H]1N=C(c2ccccc2)c2cc(Cl)ccc2NC1=O
Cholecystokinin receptor
  IC50: 42 µM

## O=C(O)CN1C(=O)[C@@H](Cc2c[nH]c3ccccc23)N=C(c2ccccc2F)c2ccccc21
[1]
  IC50: > 100 µM
Cholecystokinin receptor
  IC50: 0.3 µM
Mus musculus [2]
  ED50: 42 mg/kg
Rattus norvegicus
  Ratio: < 0.003

## O=C1Nc2ccc(Cl)cc2C(c2ccccc2)N[C@@H]1Cc1c[nH]c2ccccc12 (stereo partly drawn)
Cholecystokinin receptor
  IC50: 12 µM

## O=C1Nc2ccccc2C(c2ccccc2F)=NC1Cc1c[nH]c2ccc(F)cc12 (stereo not drawn)
Cholecystokinin receptor
  IC50: 1.4 µM

## CC1=N[C@H](Cc2c[nH]c3ccccc23)C(=O)Nc2ccccc21
[1]
  IC50: > 100 µM
Cholecystokinin receptor
  IC50: 48 µM

## O=C1Nc2ccccc2C(c2ccccc2)=NC1C[C@H]1CNc2ccccc21 (stereo partly drawn)
Cholecystokinin receptor
  IC50: 21 µM

## O=C(O)c1ccccc1C1=N[C@H](Cc2c[nH]c3ccccc23)C(=O)Nc2ccccc21
Cholecystokinin receptor
  IC50: 18 µM

## O=C1Nc2ccccc2C(c2ccccc2)=NC1Cc1c[nH]c2ccc(Br)cc12 (stereo not drawn)
Cholecystokinin receptor
  IC50: 2.9 µM

## CN1C(=O)/C(=C/c2ccsc2)N=C(c2ccccc2)c2ccccc21
Cholecystokinin receptor
  IC50: 100 µM

## CN1C(=O)[C@@H](Cc2c[nH]c3ccccc23)N=C(c2ccccc2)c2cc(Cl)ccc21
Cholecystokinin receptor
  IC50: 1.4 µM

## O=C1Nc2ccccc2C(c2ccccc2F)=NC1Cc1ccsc1 (stereo not drawn)
Cholecystokinin receptor
  IC50: 33 µM

## CN1C(=O)[C@@H](Cc2cn(C)c3ccccc23)N=C(c2ccccc2)c2ccccc21
Cholecystokinin receptor
  IC50: 0.1 µM

## NC(=O)CN1C(=O)[C@@H](Cc2c[nH]c3ccccc23)N=C(c2ccccc2F)c2ccccc21
Cholecystokinin receptor
  IC50: 2.1 µM

## CN1C(=O)[C@@H](Cc2cn(C)c3ccccc23)N(C(=O)c2ccc(Cl)cc2)C(c2ccccc2F)c2ccccc21 (stereo partly drawn)
Cholecystokinin receptor
  IC50: > 100 µM

## O=C1Nc2ccc(Cl)cc2C(c2ccccc2)=N[C@@H]1Cc1c[nH]c2ccccc12
[1]
  IC50: > 100 µM
Cholecystokinin receptor
  IC50: 3.4 µM
Mus musculus [2]
  ED50: > 300 mg/kg
Mus musculus [3]
  ED50: 88 mg/kg

## O=C1Nc2ccccc2C(c2ccccc2F)=NC1c1ccsc1 (stereo not drawn)
Cholecystokinin receptor
  IC50: > 100 µM

## Cc1nnc2n1-c1ccccc1C(c1ccccc1F)=N[C@@H]2Cc1c[nH]c2ccccc12
[4]
  IC50: 0.8 µM
Cholecystokinin receptor
  IC50: 1.2 µM
Mus musculus [2]
  ED50: 76 mg/kg
Rattus norvegicus
  Ratio: 1.5

## O=C1[C@H](Cc2c[nH]c3ccccc23)N=C(c2ccccc2)c2cc(Cl)ccc2N1Cc1ccccc1
Cholecystokinin receptor
  IC50: > 100 µM

## CN1CC(CC2N=C(c3ccccc3)c3ccccc3N(C)C2=O)c2ccccc21 (stereo not drawn)
Cholecystokinin receptor
  IC50: 10 µM

## CN(C)CCN1C(=O)[C@@H](Cc2c[nH]c3ccccc23)N=C(c2ccccc2F)c2ccccc21
Cholecystokinin receptor
  IC50: ~ 100 uM

## O=C1Nc2ccc(Cl)cc2C(c2ccccc2)=N[C@@H]1COCc1ccccc1
Cholecystokinin receptor
  IC50: 60 µM

## Fc1ccccc1C1=N[C@H](Cc2c[nH]c3ccccc23)CNc2ccccc21
Cholecystokinin receptor
  IC50: 4 µM

## CN1C(=O)[C@@H](Cc2cn(Cc3ccccc3)c3ccccc23)N=C(c2ccccc2)c2cc(Cl)ccc21
Cholecystokinin receptor
  IC50: ~ 150 uM

## O=C1Nc2ccc(Cl)cc2C(c2ccccc2)=N[C@H]1Cc1c[nH]c2ccccc12
[1]
  IC50: 5.6 µM
Cholecystokinin receptor
  IC50: 32 µM
Mus musculus [2]
  ED50: > 150 mg/kg

## O=C1Nc2ccccc2C(c2ccccc2F)=NC1C[C@H]1CNc2ccccc21 (stereo partly drawn)
Cholecystokinin receptor
  IC50: 17 µM

## O=C1Nc2ccccc2C(c2ccccc2)=N[C@@H]1Cc1c[nH]c2ccccc12
[1]
  IC50: > 100 µM
Cholecystokinin receptor
  IC50: 1.2 µM
Mus musculus [2]
  ED50: > 150 mg/kg

## O=C1Nc2ccc(Cl)cc2C(c2ccccc2)=N[C@@H]1Cc1ccc(OCc2ccccc2)cc1
Cholecystokinin receptor
  IC50: > 100 µM

## O=C1Nc2ccccc2C(c2ccccc2F)=N[C@@H]1Cc1c[nH]c2ccccc12
[1]
  IC50: > 100 µM
Cholecystokinin receptor
  IC50: 0.5 µM
Mus musculus [2]
  ED50: 104 mg/kg
Mus musculus [3]
  ED50: 41 mg/kg

## O=C1Nc2ccc(Cl)cc2C(c2ccccc2)=NC1Cc1cccc2ccccc12 (stereo not drawn)
Cholecystokinin receptor
  IC50: 23 µM

## O=C(O)CCN1C(=O)[C@@H](Cc2c[nH]c3ccccc23)N=C(c2ccccc2F)c2ccccc21
Cholecystokinin receptor
  IC50: 1.4 µM

## N#CCCN1C(=O)[C@@H](Cc2c[nH]c3ccccc23)N=C(c2ccccc2F)c2ccccc21
Cholecystokinin receptor
  IC50: 0.7 µM

## CN1C(=O)[C@@H](Cc2cn(C)c3ccccc23)N=C(c2ccccc2F)c2ccccc21
Cholecystokinin receptor
  IC50: 0.36 µM
Mus musculus [2]
  ED50: 39 mg/kg
Mus musculus [3]
  ED50: 18 mg/kg

## CN1C(=O)[C@@H](Cc2c[nH]c3ccccc23)N=C(c2ccccc2)c2ccccc21
Cholecystokinin receptor
  IC50: 0.3 µM

## CC(C)C[C@@H]1N[C@H]2N(C1=O)c1ccccc1[C@@]2(O)C[C@@H]1NC(=O)c2ccccc2-n2c1nc1ccccc1c2=O [ASPERLICIN]
[1]
  IC50: 50 µM
Mus musculus [2]
  ED50: > 300 mg/kg
Rattus norvegicus
  Ratio: 0.028

## O=C1Nc2ccc(Cl)cc2C(c2ccccc2)=N[C@@H]1Cc1ccccc1
Cholecystokinin receptor
  IC50: 80 µM
